The text below walks through data of paper PMC4885513 (The Journal of Pharmacology and Experimental Therapeutics, 2016).

Each structure is given as a SMILES string. “Also recorded” adds a separate entry of the source. Like-named read-outs stand apart in the source and are kept apart here. A value given as a limit tells only on which side of the number the result lay.

One series has as its system locomotor activity. Kind of series: Open-field test. In kind it is in vivo, male C57BL/6N mice. Particulars: for total distance covered in the open field test: 30 min before test, 10 min test, control 38.3 ± 1.5 m.
Series [1] concerns pentylenetetrazole (PTZ)-induced seizure threshold. Kind of series: PTZ-induced seizure threshold. Type of series: in vivo, male C57BL/6N mice. Conditions: for PTZ-induced seizure threshold: 30 min before test, saline control 40.4 ± 1.4. Put shortly:
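Male C57BL/6N mice aged 3–6 months received compound i.p. 30 min before testing. Vehicle was 0.9% NaCl with 10% DMSO and 3% Tween 80. PTZ (10 mg/ml in saline, pH 7.4) was infused into the tail vein at 100 µl/min in freely moving animals until seizure onset. Threshold was the infused PTZ dose per body weight (mg/kg). ≥3 mice per point; one-way ANOVA with Bonferroni.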

Another series deals with α1β2γ2S receptors (Rattus norvegicus, UniProt P62813+P63138). The series can be described thus: IGABA enhancement. Particulars: for Emax: read-out: maximal IGABA enhancement (Emax); for Hill-coefficient (nH): α1β2γ2S, GABA EC3-7, Xenopus oocytes. In kind it is cell-based. Put shortly:
(§1)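 Rat α1, β1/β2/β3 and γ2S cRNAs (100–2000 ng/μl/subunit, about 10–50 nl) were injected into collagenase-treated stage V–VI Xenopus oocytes held at 18°C in ND96. The α:β:γ ratio was 1:1:10 for β2 and β3 and 3:1:10 for β1. Recordings used two-electrode voltage clamp at −70 mV in a HEPES bath at pH 7.4. Compound (≤500 µM, DMSO matched) was applied with per-oocyte GABA EC3–7 by fast perfusion. Oocytes above 5 µA were excluded. Enhancement = I(GABA+Comp)/IGABA − 1, Hill-fitted for EC50, Emax and nH; ≥3 oocytes, ≥2 batches.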

Series [2] has as its target T1, α1β3γ2S receptors (Rattus norvegicus, UniProt P62813+P63079). The series can be described thus: IGABA enhancement. Type of series: cell-based. Conditions: for Emax: read-out: maximal IGABA enhancement (Emax); for Hill-coefficient (nH): GABA EC3-7, Xenopus oocytes. Put shortly: as §1
The target in another series is α1β1γ2S receptors (Rattus norvegicus, UniProt P15431+P62813). The series can be described thus: IGABA enhancement. In kind it is cell-based. Conditions: for Emax: read-out: maximal IGABA enhancement (Emax); for Hill-coefficient (nH): α1β1γ2S, GABA EC3-7, Xenopus oocytes. A digest of the protocol: as §1
Chain of α1β1γ2S receptors (P15431 26-474): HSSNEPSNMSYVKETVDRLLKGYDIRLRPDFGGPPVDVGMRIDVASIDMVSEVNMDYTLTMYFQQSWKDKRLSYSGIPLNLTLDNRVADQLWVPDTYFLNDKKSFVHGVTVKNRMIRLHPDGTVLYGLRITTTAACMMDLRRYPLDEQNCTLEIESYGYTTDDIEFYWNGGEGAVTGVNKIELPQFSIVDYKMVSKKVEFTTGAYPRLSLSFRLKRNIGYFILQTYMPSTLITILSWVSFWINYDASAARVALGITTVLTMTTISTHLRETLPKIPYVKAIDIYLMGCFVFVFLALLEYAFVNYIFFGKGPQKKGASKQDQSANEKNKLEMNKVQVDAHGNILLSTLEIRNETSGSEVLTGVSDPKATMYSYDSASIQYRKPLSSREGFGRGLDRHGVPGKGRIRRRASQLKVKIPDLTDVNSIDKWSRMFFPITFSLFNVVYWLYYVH
Chain of α1β1γ2S receptors (P62813 28-455): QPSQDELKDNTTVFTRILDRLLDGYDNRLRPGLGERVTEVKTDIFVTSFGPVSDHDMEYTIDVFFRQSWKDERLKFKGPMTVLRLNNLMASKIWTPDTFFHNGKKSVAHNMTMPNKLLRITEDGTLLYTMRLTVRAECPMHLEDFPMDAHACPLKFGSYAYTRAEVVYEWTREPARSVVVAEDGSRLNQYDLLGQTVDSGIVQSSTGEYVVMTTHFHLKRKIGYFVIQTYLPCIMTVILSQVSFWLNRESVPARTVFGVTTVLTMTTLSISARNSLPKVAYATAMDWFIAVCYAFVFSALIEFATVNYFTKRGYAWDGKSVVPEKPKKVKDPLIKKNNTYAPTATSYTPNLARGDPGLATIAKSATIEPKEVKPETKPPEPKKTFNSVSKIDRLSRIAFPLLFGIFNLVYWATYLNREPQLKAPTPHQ
Chain of α1β1γ2S receptors (P18508 39-466 partner): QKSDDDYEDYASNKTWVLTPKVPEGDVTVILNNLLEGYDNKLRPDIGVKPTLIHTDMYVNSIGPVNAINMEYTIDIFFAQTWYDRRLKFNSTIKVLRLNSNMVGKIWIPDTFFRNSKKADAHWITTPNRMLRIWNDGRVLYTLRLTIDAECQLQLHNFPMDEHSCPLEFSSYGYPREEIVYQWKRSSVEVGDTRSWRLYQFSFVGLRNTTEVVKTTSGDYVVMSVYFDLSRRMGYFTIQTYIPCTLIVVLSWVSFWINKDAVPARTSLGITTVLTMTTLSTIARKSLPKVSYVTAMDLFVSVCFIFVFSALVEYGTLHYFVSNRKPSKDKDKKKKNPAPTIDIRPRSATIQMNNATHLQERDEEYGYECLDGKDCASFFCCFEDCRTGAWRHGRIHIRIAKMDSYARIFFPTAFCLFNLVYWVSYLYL
In series [3] the target is T1, α1β3γ2S receptors. Particulars: GABA EC3-7, Xenopus oocytes, ref Luger et al. (2015); cited from earlier work.
Series [4] relates to pentylenetetrazole (PTZ)-induced seizure threshold. Conditions: 3 mg/kg i.p., 30 min before test; ref Hintersteiner et al. (2014); cited from earlier work.
The test system of a further series is GABAA channels. Conditions: ref Khom et al., 2007; cited from earlier work.

T1 sequence (P63079 26-473): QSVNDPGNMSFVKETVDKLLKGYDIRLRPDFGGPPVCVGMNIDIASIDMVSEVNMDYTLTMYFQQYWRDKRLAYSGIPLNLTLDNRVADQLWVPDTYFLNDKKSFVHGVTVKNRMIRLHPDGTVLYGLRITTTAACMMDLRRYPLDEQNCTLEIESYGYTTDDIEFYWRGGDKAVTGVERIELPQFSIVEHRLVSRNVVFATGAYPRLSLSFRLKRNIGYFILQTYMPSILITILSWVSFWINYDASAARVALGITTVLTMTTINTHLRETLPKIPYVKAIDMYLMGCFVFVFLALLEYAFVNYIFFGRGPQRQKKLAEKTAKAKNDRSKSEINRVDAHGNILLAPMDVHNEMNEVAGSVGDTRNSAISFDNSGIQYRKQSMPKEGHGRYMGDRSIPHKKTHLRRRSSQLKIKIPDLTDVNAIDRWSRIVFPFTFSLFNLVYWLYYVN
T1 sequence (P62813 28-455): as the sequence (P62813 28-455) above
T1 sequence (P18508 39-466 partner): as the sequence (P18508 39-466 partner) above
Chain of α1β2γ2S receptors (P63138 25-474 limits assumed): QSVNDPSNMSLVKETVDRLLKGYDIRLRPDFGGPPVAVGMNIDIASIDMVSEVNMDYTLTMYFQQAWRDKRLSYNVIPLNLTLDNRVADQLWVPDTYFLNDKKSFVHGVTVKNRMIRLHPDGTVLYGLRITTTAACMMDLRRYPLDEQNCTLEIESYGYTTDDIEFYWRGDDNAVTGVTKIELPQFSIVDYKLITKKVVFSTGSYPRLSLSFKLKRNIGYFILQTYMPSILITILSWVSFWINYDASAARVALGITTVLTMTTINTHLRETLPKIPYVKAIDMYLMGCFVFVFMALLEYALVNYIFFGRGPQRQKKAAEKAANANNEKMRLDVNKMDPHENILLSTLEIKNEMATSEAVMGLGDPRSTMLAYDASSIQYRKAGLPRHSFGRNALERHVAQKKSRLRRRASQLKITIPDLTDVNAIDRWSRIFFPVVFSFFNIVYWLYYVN
Chain of α1β2γ2S receptors (P62813 28-455): as the sequence (P62813 28-455) above
Chain of α1β2γ2S receptors (P18508 39-466 partner): as the sequence (P18508 39-466 partner) above

One may read the EC50 as the concentration giving half of the maximal effect. In general, Emax refers to the greatest response seen or fitted, relative to the assay's reference. For the compound `CC1=C2[C@H](/C=C(\C)C#N)CC[C@@H](C)[C@H]2CC1` [VA-CN, (E)-3-((4S,7R,7aR)-3,7-dimethyl-2,4,5,6,7,7a-hexahydro-1H-inden-4-yl)-2-methylacrylonitrile], the “total distance covered in the open field test” value (“total distance covered” below) in the series with locomotor activity (30 mg/kg i.p.) worked out at 31.5±1.5 m. In addition, the “effect on locomotor activity vs control” value with locomotor activity (low doses (≤10 mg/kg) i.p.) is “did not affect locomotor activity”. This compound yielded a PTZ-induced seizure threshold in series [1] (10 mg/kg i.p.) of 51.1 ± 0.6 mg/kg PTZ. In addition, the EC50 at α1β2γ2S receptors amounted to 56.5 ± 13.3 µM; at α1β3γ2S receptors [2], 42.4 ± 15.8 µM; on α1β1γ2S receptors it was 73 ± 38.7 µM. Moreover, the Emax on α1β2γ2S receptors amounted to 765 ± 117%; on α1β3γ2S receptors [2], 522 ± 114%; on α1β1γ2S receptors, 55 ± 14%. For the same compound, the “Hill-coefficient (nH)” value at α1β2γ2S receptors is given as 2.5 ± 0.7; on α1β3γ2S receptors [2] (α1β3γ2S), 2.1 ± 0.8; at α1β1γ2S receptors it was 1.7 ± 0.7.

Take `CCNC(=O)/C(C)=C/[C@@H]1CC[C@@H](C)[C@H]2CCC(C)=C12` [VA-EA, (E)-3-((4S,7R,7aR)-3,7-dimethyl-2,4,5,6,7,7a-hexahydro-1H-inden-4-yl)-N-ethyl-2-methylacrylamide]: the “effect on locomotor activity vs control” value in the series with locomotor activity (any tested dose i.p.) is given as “did not reveal any significantly different behavior”. In addition, the PTZ-induced seizure threshold in series [1] (30 mg/kg i.p.) is 55.6 ± 0.4 mg/kg PTZ. Moreover, the figures for the EC50 on α1β2γ2S receptors, at α1β3γ2S receptors [2] and on α1β1γ2S receptors were 11 ± 3.6 µM, 27.2 ± 6.7 µM and 51.4 ± 19.8 µM, respectively. For the same compound, the figures for the Emax on α1β2γ2S receptors, at α1β3γ2S receptors [2] and at α1β1γ2S receptors were 554 ± 49%, 677 ± 64% and 458 ± 124%, respectively. The “Hill-coefficient (nH)” value amounted to 1.6 ± 0.3 on α1β2γ2S receptors, 1.3 ± 0.2 on α1β3γ2S receptors [2] (α1β3γ2S) and 1.6 ± 0.3 at α1β1γ2S receptors.

For `CC1=C2[C@H](/C=C(\C)c3nnn[nH]3)CC[C@@H](C)[C@H]2CC1` [VA-TET, 5-((E)-1-((4S,7R,7aR)-3,7-dimethyl-2,4,5,6,7,7a-hexahydro-1H-inden-4-yl)prop-1-en-2-yl)-1H-tetrazole], the “total distance covered” value in the series with locomotor activity (30 mg/kg i.p.) stood at 19.2 ± 2.1 m. Also, the “effect on locomotor activity vs control” value with locomotor activity (doses ≥10 mg/kg i.p.) is recorded as “reduced locomotion”; with locomotor activity (low doses (≤10 mg/kg) i.p.) it was “did not affect locomotor activity”. The PTZ-induced seizure threshold in series [1] (0.3 mg/kg i.p.) was 47.3 ± 0.5 mg/kg PTZ. The “effect on PTZ-induced seizure threshold” value in series [1] (doses ≥1 mg/kg i.p.) is “lost its anticonvulsive properties”. The EC50 on α1β2γ2S receptors stood at 34.1 ± 6.3 µM; at α1β3γ2S receptors [2] it was 6 ± 1 µM; at α1β1γ2S receptors, 23.5 ± 10.9 µM. Moreover, the results for the “Hill-coefficient (nH)” value on α1β2γ2S receptors, at α1β3γ2S receptors [2] (α1β3γ2S) and on α1β1γ2S receptors were 1.0 ± 0.1, 1.1 ± 0.1 and 1.8 ± 0.6, respectively. The “increase in potency on β3-containing receptors compared with VA” value on α1β3γ2S receptors [2] (EC50 ratio VA / VA-TET, α1β3γ2S) is “approximately threefold”. The figures for the Emax on α1β3γ2S receptors [2] and on α1β1γ2S receptors were 668 ± 57% and 176 ± 43%, respectively.

For `CC1=C2[C@H](/C=C(\C)C(=O)N(C)C)CC[C@@H](C)[C@H]2CC1` [VA-DMA, (E)-3-((4S,7R,7aR)-3,7-dimethyl-2,4,5,6,7,7a-hexahydro-1H-inden-4-yl)-N,N,2-trimethylacrylamide], the “effect on locomotor activity vs control” value in the series on locomotor activity (any tested dose i.p.) was “did not reveal any significantly different behavior”. Moreover, the “effect on PTZ-induced seizure threshold vs diluent-treated controls” value in series [1] (any tested dose i.p.) was “did not significantly differ”. The results for the EC50 at α1β2γ2S receptors, at α1β3γ2S receptors [2] and on α1β1γ2S receptors were 63.9 ± 23.7 µM, 48 ± 16 µM and 52.5 ± 20.1 µM, respectively. The values for the Emax at α1β2γ2S receptors, at α1β3γ2S receptors [2] and on α1β1γ2S receptors were 594 ± 36%, 415 ± 61% and 305 ± 67%, respectively. Moreover, the “Hill-coefficient (nH)” value on α1β2γ2S receptors was 1.3 ± 0.2; on α1β3γ2S receptors [2] (α1β3γ2S) it was 1.4 ± 0.2; at α1β1γ2S receptors, 1.7 ± 0.5.

`CC1=C2[C@H](/C=C(\C)C(=O)O)CC[C@@H](C)[C@H]2CC1` [VA, Valerenic acid, reference compound]: the “Hill-coefficient (nH)” value is given as 1.5 ± 0.3 at α1β3γ2S receptors [3], 1.4 ± 0.2 at α1β2γ2S receptors and 1.6 ± 0.5 on α1β1γ2S receptors. Further, the PTZ-induced seizure threshold is reported as 47.7 ± 1.4 mg/kg PTZ in series [4], 49.0 ± 1.8 mg/kg PTZ in series [1] (10 mg/kg i.p.) and 43.4 ± 1.8 mg/kg PTZ in series [1] (30 mg/kg i.p.). Further, the “total distance covered” value with locomotor activity (1 mg/kg i.p.) was 34.9 ± 1.3 m; in the series on locomotor activity (3 mg/kg i.p.), 38.7 ± 2.1 m; in the series with locomotor activity (10 mg/kg i.p.) it was 38.0 ± 1.4 m; in the series with locomotor activity (30 mg/kg i.p.), 37.6 ± 2.5 m. For the same compound, the “effect on locomotor activity vs control” value in the series with locomotor activity (any tested dose i.p.) was “did not differ significantly”. For the same compound, in the series with GABAA channels, the “concentration directly activating GABAA channels in the absence of GABA” value is not below 30 µM. Further, in series [1] (doses <3 mg/kg body weight i.p.), the “effect on PTZ-induced seizure threshold” value was “did not alter seizure threshold”. In addition, the EC50 at α1β2γ2S receptors came out at 23.1 ± 4.2 µM; on α1β1γ2S receptors it was 74.4 ± 19.3 µM. Also, the figures for the Emax at α1β2γ2S receptors and on α1β1γ2S receptors were 721 ± 68% and 111 ± 16%, respectively.

Consider `CNC(=O)/C(C)=C/[C@@H]1CC[C@@H](C)[C@H]2CCC(C)=C12` [VA-MA, (E)-3-((4S,7R,7aR)-3,7-dimethyl-2,4,5,6,7,7a-hexahydro-1H-inden-4-yl)-N,2-dimethylacrylamide], for which the “total distance covered” value in the series on locomotor activity (30 mg/kg i.p.) was found to be 29.7 ± 2.0 m. Further, the results for the “effect on locomotor activity vs control” value in the series with locomotor activity (doses ≥10 mg/kg i.p.) and in the series with locomotor activity (low doses (≤10 mg/kg) i.p.) were “reduced locomotion” and “did not affect locomotor activity”, respectively. The PTZ-induced seizure threshold in series [1] (10 mg/kg i.p.) was determined as 50.4±1.4 mg/kg PTZ; in series [1] (30 mg/kg i.p.), 63.6 ± 2.5 mg/kg PTZ. Further, the EC50 was 9.1 ± 1.4 µM at α1β2γ2S receptors, 12.7 ± 0.9 µM on α1β3γ2S receptors [2] and 58.1 ± 16.5 µM on α1β1γ2S receptors. In addition, the Emax was found to be 917 ± 36% on α1β2γ2S receptors and 387 ± 56% at α1β1γ2S receptors. Also, the “Hill-coefficient (nH)” value on α1β2γ2S receptors is 1.5 ± 0.1; on α1β3γ2S receptors [2] (α1β3γ2S) it was 1.5 ± 0.1; at α1β1γ2S receptors, 1.6 ± 0.3.

As to `CC1=C2[C@H](/C=C(\C)C(N)=O)CC[C@@H](C)[C@H]2CC1` [VA-A, (E)-3-((4S,7R,7aR)-3,7-dimethyl-2,4,5,6,7,7a-hexahydro-1H-inden-4-yl)-2-methylacrylamide], the “total distance covered” value with locomotor activity (10 mg/kg i.p.) amounted to 29.9 ± 2.6 m; with locomotor activity (30 mg/kg i.p.), 23.5±2.2 m. Also, the “effect on locomotor activity vs control” value with locomotor activity (doses of 1 and 3 mg/kg i.p.) was “did also not affect the total distance covered”; in the series on locomotor activity (doses ≥10 mg/kg i.p., 10 mg/kg), “reduced locomotion; also recorded: reduced locomotor activity”. The PTZ-induced seizure threshold was determined as 57.9 ± 1.9 mg/kg PTZ in series [1] (3 mg/kg i.p.), 55.4 ± 0.7 mg/kg PTZ in series [1] (10 mg/kg i.p.) and 50.6 ± 2.2 mg/kg PTZ in series [1] (30 mg/kg i.p.). In addition, the EC50 on α1β2γ2S receptors stood at 14 ± 2.2 µM; on α1β3γ2S receptors [2] it was 7.5 ± 1.8 µM; on α1β1γ2S receptors it was 66.6 ± 34.6 µM. In addition, the results for the “Hill-coefficient (nH)” value on α1β2γ2S receptors, on α1β3γ2S receptors [2] (α1β3γ2S) and at α1β1γ2S receptors were 1.4 ± 0.2, 1.5 ± 0.2 and 1.8 ± 0.6, respectively. The maximal effect (Emax) turned out to be 972 ± 69% at α1β3γ2S receptors [2] and 218 ± 78% on α1β1γ2S receptors.

With `CCN(CC)C(=O)/C(C)=C/[C@@H]1CC[C@@H](C)[C@H]2CCC(C)=C12` [VA-DEA, (E)-3-((4S,7R,7aR)-3,7-dimethyl-2,4,5,6,7,7a-hexahydro-1H-inden-4-yl)-N,N-diethyl-2-methylacrylamide], the “effect on locomotor activity vs control” value in the series on locomotor activity (any tested dose i.p.) was “did not reveal any significantly different behavior”. Moreover, the PTZ-induced seizure threshold in series [1] (30 mg/kg i.p.) is 48.7±1.7 mg/kg PTZ. In addition, the EC50 came to 54.4 ± 11.1 µM at α1β2γ2S receptors, 80.8 ± 31.3 µM at α1β3γ2S receptors [2] and 97.2 ± 33.8 µM on α1β1γ2S receptors. Further, the Emax on α1β2γ2S receptors was 573 ± 33%; on α1β3γ2S receptors [2], 374 ± 102%; at α1β1γ2S receptors, 318 ± 84%. Besides, the “Hill-coefficient (nH)” value is 1.6 ± 0.3 on α1β2γ2S receptors, 1.9 ± 0.5 on α1β3γ2S receptors [2] (α1β3γ2S) and 1.8 ± 0.3 at α1β1γ2S receptors.
